This passage reports zone of inhibition, MIC and inhibition of growth results from ChEMBL document CHEMBL1158358, “Synthesis, antimicrobial and cytotoxic activities of some 5-arylidene-4-thioxo-thiazolidine-2-ones” (Eur J Med Chem, 2009).

Format in all cases: functional
In experiment [1] the test system is Candida albicans. Nature of the experiment: Antimicrobial activity against Candida albicans UFPEDA 1007 at 300 ug/disk after 48 hrs by disk diffusion method. As to conditions: UFPEDA 1007, 48 h, read-out: IZ. The essentials: (§1)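 Preliminary screen by disk diffusion. Paper disks (6 mm) holding 300 µg of compound were placed on agar plates inoculated with a standardized microbial suspension. DMSO-only disks served as negative controls. A mean inhibition zone below 7 mm was scored as no sensitivity. Values are means, n = 3.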
For orientation: In agar diffusion tests the substance spreads into inoculated agar from a disc or well.

Experiment [2] relates to Micrococcus luteus. Nature of the experiment: Antimicrobial activity against Micrococcus luteus UFPEDA 06 at 300 ug/disk after 24 hrs by disk diffusion method. The following applies: UFPEDA 06, 24 h, read-out: IZ. An outline of the steps: as §1
Experiment [3] has as its system Micrococcus luteus. Kind of experiment: Antimicrobial activity against Micrococcus luteus UFPEDA 06 after 20 hrs by twofold serial dilution technique. The following applies: UFPEDA 06, 20 h. The essentials:
(§2)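 MIC was determined by twofold serial dilution. Bacteria were tested in plates at 10⁵ CFU/plate and read after 20 h. C. albicans was tested in tubes at 10³ CFU/tube and read after 48 h. All incubations were at 35 °C. Medium plus DMSO served as the negative control.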

Experiment [4] deals with NCI-H292. Nature of the experiment: Cytotoxicity against human NCI-H292 cells at 10 ug/mL after 72 hrs by MTT assay. As to conditions: NCI-H292, 72 h, read-out: GI. The essentials: (§3)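 MTT antiproliferative assay. Cells were diluted to 10⁵ cells/mL in 96-well plates and preincubated for 24 h at 37 °C in humid 5% CO₂. Compounds or vincristine (reference) were then added. Formazan was dissolved and OD read at 540 nm, compared with medium-only control cells. Run in triplicate.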

In experiment [5] the test system is NCI-H292. Nature of the experiment: Cytotoxicity against human NCI-H292 cells at 5 ug/mL after 72 hrs by MTT assay. The following applies: NCI-H292, 72 h, read-out: GI. An outline of the steps: as §3
(In general: Tetrazolium assays rely on reduction of a dye to a coloured formazan, in cell work by metabolically active cells.)

Experiment [6] deals with Enterococcus faecalis. Nature of the experiment: Antimicrobial activity against Enterococcus faecalis UFPEDA 138 at 300 ug/disk after 24 hrs by disk diffusion method. As to conditions: UFPEDA 138, 24 h, read-out: IZ. The essentials:
as §1

In experiment [7] the test system is NCI-H292. Nature of the experiment: Cytotoxicity against human NCI-H292 cells at 2.5 ug/mL after 72 hrs by MTT assay. The following applies: NCI-H292, 72 h, read-out: GI. The essentials:
as §3

The subject of experiment [8] is Staphylococcus aureus. Kind of experiment: Antimicrobial activity against Staphylococcus aureus UFPEDA 01 after 20 hrs by twofold serial dilution technique. As to conditions: UFPEDA 01, 20 h. An outline of the steps:
(§4)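 Twofold serial dilution MIC in agar plates against Gram-positive strains and multidrug-resistant clinical isolates. Inoculum applied was 10⁵ CFU/plate. Plates with culture medium plus DMSO served as negative control. MIC was read after incubation at 35 °C for 20 h.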

Experiment [9] deals with Staphylococcus aureus. Kind of experiment: Antimicrobial activity against multidrug-resistant Staphylococcus aureus H.C. 20794 isolate after 20 hrs by twofold serial dilution technique. As to conditions: H.C. 20794, 20 h. The essentials: as §4
The subject of experiment [10] is Pseudomonas aeruginosa. Nature of the experiment: Antimicrobial activity against Pseudomonas aeruginosa UFPEDA 39 at 300 ug/disk after 24 hrs by disk diffusion method. The following applies: UFPEDA 39, 24 h, read-out: IZ. The essentials:
as §1

Experiment [11] concerns Staphylococcus aureus. Nature of the experiment: Antimicrobial activity against Staphylococcus aureus UFPEDA 01 at 300 ug/disk after 24 hrs by disk diffusion method. The following applies: UFPEDA 01, 24 h, read-out: IZ. The essentials:
as §1

Experiment [12] concerns Candida albicans. Nature of the experiment: Antimicrobial activity against Candida albicans UFPEDA 1007 after 48 hrs by twofold serial dilution technique. As to conditions: UFPEDA 1007, 48 h. The essentials:
as §2

Experiment [13] deals with Bacillus subtilis. Kind of experiment: Antimicrobial activity against Bacillus subtilis UFPEDA 16 at 300 ug/disk after 24 hrs by disk diffusion method. The following applies: UFPEDA 16, 24 h, read-out: IZ. An outline of the steps: as §1
Experiment [14] concerns HEp-2. Kind of experiment: Cytotoxicity against human Hep2 cells at 2.5 ug/mL after 72 hrs by MTT assay. As to conditions: HEp-2, 72 h, read-out: GI. The essentials:
as §3

Experiment [15] has as its system Staphylococcus aureus. Kind of experiment: Antimicrobial activity against multidrug-resistant Staphylococcus aureus H.C. 20489 isolate after 20 hrs by twofold serial dilution technique. The following applies: H.C. 20489, 20 h. The essentials:
as §4

For experiment [16], the system named is Staphylococcus aureus. Nature of the experiment: Antimicrobial activity against multidrug-resistant Staphylococcus aureus H.C. 21141 isolate after 20 hrs by twofold serial dilution technique. The following applies: H.C. 21141, 20 h. The essentials:
as §4

For experiment [17], the system named is Staphylococcus aureus. Kind of experiment: Antimicrobial activity against multidrug-resistant Staphylococcus aureus H.C. 21036 isolate after 20 hrs by twofold serial dilution technique. As to conditions: H.C. 21036, 20 h. An outline of the steps: as §4
In experiment [18] the test system is HEp-2. Nature of the experiment: Cytotoxicity against human Hep2 cells at 10 ug/mL after 72 hrs by MTT assay. The following applies: HEp-2, 72 h, read-out: GI. The essentials:
as §3

Experiment [19] relates to HEp-2. Nature of the experiment: Cytotoxicity against human Hep2 cells at 5 ug/mL after 72 hrs by MTT assay. The following applies: HEp-2, 72 h, read-out: GI. The essentials: as §3
For experiment [20], the system named is Enterococcus faecalis. Nature of the experiment: Antimicrobial activity against multidrug-resistant Enterococcus faecalis H.C. 24962 isolate after 20 hrs by twofold serial dilution technique. The following applies: H.C. 24962, 20 h. An outline of the steps:
as §4

The subject of experiment [21] is Staphylococcus. Kind of experiment: Antimicrobial activity against coagulase-negative Staphylococcus H.A.M. 278 isolate after 20 hrs by twofold serial dilution technique. As to conditions: H.A.M. 278, 20 h. An outline of the steps:
as §2

Experiment [22] relates to Enterococcus faecalis. Kind of experiment: Antimicrobial activity against multidrug-resistant Enterococcus faecalis H.C. 21752 isolate after 20 hrs by twofold serial dilution technique. The following applies: H.C. 21752, 20 h. An outline of the steps:
as §4

For experiment [23], the system named is HEp-2. Kind of experiment: Cytotoxicity against human Hep2 cells at 1.25 ug/mL after 72 hrs by MTT assay. As to conditions: HEp-2, 72 h, read-out: GI. An outline of the steps:
as §3

Experiment [24] has as its system Staphylococcus aureus. Kind of experiment: Antimicrobial activity against multidrug-resistant Staphylococcus aureus H.C. 20981 isolate after 20 hrs by twofold serial dilution technique. The following applies: H.C. 20981, 20 h. An outline of the steps: as §4
Experiment [25] concerns NCI-H292. Nature of the experiment: Cytotoxicity against human NCI-H292 cells at 1.25 ug/mL after 72 hrs by MTT assay. The following applies: NCI-H292, 72 h, read-out: GI. The essentials: as §3
Experiment [26] relates to Enterococcus faecalis. Nature of the experiment: Antimicrobial activity against multidrug-resistant Enterococcus faecalis H.C. 24708 isolate after 20 hrs by twofold serial dilution technique. As to conditions: H.C. 24708, 20 h. The essentials:
as §4

The test system of experiment [27] is Serratia marcescens. Nature of the experiment: Antimicrobial activity against Serratia marcescens UFPEDA 398 at 300 ug/disk after 24 hrs by disk diffusion method. As to conditions: UFPEDA 398, 24 h, read-out: IZ. An outline of the steps: as §1
Experiment [28] has as its system Enterococcus faecalis. Nature of the experiment: Antimicrobial activity against Enterococcus faecalis UFPEDA 138 after 20 hrs by twofold serial dilution technique. The following applies: UFPEDA 138, 20 h. An outline of the steps:
as §2

In experiment [29] the test system is Enterococcus faecalis. Kind of experiment: Antimicrobial activity against multidrug-resistant Enterococcus faecalis H.C. 21944 isolate after 20 hrs by twofold serial dilution technique. As to conditions: H.C. 21944, 20 h. The essentials: as §4
The subject of experiment [30] is Staphylococcus aureus. Kind of experiment: Antimicrobial activity against multidrug-resistant Staphylococcus aureus H.C. 20905 isolate after 20 hrs by twofold serial dilution technique. The following applies: H.C. 20905, 20 h. The essentials:
as §4

In experiment [31] the test system is Bacillus subtilis. Nature of the experiment: Antimicrobial activity against Bacillus subtilis UFPEDA 16 after 20 hrs by twofold serial dilution technique. As to conditions: UFPEDA 16, 20 h. The essentials:
as §2

Experiment [32] relates to Mycolicibacterium smegmatis. Nature of the experiment: Antimicrobial activity against Mycobacterium smegmatis UFPEDA 71 at 300 ug/disk after 24 hrs by disk diffusion method. As to conditions: UFPEDA 71, 24 h, read-out: IZ. The essentials: as §1
For experiment [33], the system named is Escherichia coli. Kind of experiment: Antimicrobial activity against Escherichia coli UFPEDA 224 at 300 ug/disk after 24 hrs by disk diffusion method. As to conditions: UFPEDA 224, 24 h, read-out: IZ. The essentials: as §1
For experiment [34], the system named is Staphylococcus. Nature of the experiment: Antimicrobial activity against coagulase-negative Staphylococcus H.A.M. 338 isolate after 20 hrs by twofold serial dilution technique. As to conditions: H.A.M. 338, 20 h. The essentials:
as §2

Experiment [35] deals with Mycolicibacterium smegmatis. Kind of experiment: Antimicrobial activity against Mycobacterium smegmatis UFPEDA 71 after 20 hrs by twofold serial dilution technique. The following applies: UFPEDA 71, 20 h. The essentials:
as §2

In brackets after ≈: the same amount, converted by molar mass.

Take `O=C1NC(=S)/C(=C/c2ccccc2F)S1`: the zone of inhibition at 300 µg/disc is 16 mm in [1]; 25 mm in [2]; 20 mm in [6]; under 7 mm in [10]; 24 mm in experiment [11]; 23 mm in experiment [13]. Besides, the results for the zone of inhibition at 300 µg/disc in experiment [27], in experiment [32] and in [33] were under 7 mm, 20 mm and under 7 mm, respectively. Moreover, the MIC (usually the lowest concentration that inhibits growth of the organism) in experiment [3] was 32 µg/mL (≈ 134 µM); in experiment [8] it was 8 µg/mL (≈ 33.4 µM); in experiment [9], 8 µg/mL (≈ 33.4 µM); in experiment [12] it was 32 µg/mL (≈ 134 µM); in experiment [15], 4 µg/mL (≈ 16.7 µM); in [16] it was 8 µg/mL (≈ 33.4 µM). The MIC in experiment [17] is 2 µg/mL (≈ 8.36 µM); in [20], 32 µg/mL (≈ 134 µM); in experiment [21] it was 32 µg/mL (≈ 134 µM); in experiment [22], 32 µg/mL (≈ 134 µM); in experiment [24], 4 µg/mL (≈ 16.7 µM); in [26], 32 µg/mL (≈ 134 µM). Moreover, the MIC in experiment [28] was determined as 32 µg/mL (≈ 134 µM); in experiment [29], 32 µg/mL (≈ 134 µM); in [30], 8 µg/mL (≈ 33.4 µM); in [31], 32 µg/mL (≈ 134 µM); in experiment [34] it was 16 µg/mL (≈ 66.9 µM); in [35], 32 µg/mL (≈ 134 µM). The inhibition of growth at 10 µg/mL was 40.4% in [4] and 11.2% in [18]. The figures for the inhibition of growth at 5 µg/mL in experiment [5] and in [19] were 25.2% and 8.86%, respectively. The inhibition of growth at 2.5 µg/mL in experiment [7] is 7.78%; in [14] it was 1.66%. The figures for the inhibition of growth at 1.25 µg/mL in experiment [23] and in [25] were -8.34% and 4.29%, respectively.
Take `CC1=C(C(=O)O)N2C(=O)[C@@H](NC(=O)[C@H](N)c3ccccc3)[C@H]2SC1` [CEPHALEXIN ANHYDROUS]: the minimum inhibitory concentration (MIC) in experiment [3] is at most 1 µg/mL; in experiment [8], at most 1 µg/mL; in experiment [9], 4 µg/mL (≈ 11.5 µM); in [15], 2 µg/mL (≈ 5.76 µM); in experiment [16] it was 2 µg/mL (≈ 5.76 µM); in experiment [17] it was over 128 µg/mL. For the same compound, the MIC in [20] was 64 µg/mL (≈ 184 µM); in experiment [21] it was 128 µg/mL (≈ 368 µM); in [22], 64 µg/mL (≈ 184 µM); in [24], 8 µg/mL (≈ 23 µM); in [26], 64 µg/mL (≈ 184 µM); in experiment [28], 64 µg/mL (≈ 184 µM). In addition, the MIC in [29] is 64 µg/mL (≈ 184 µM); in experiment [30] it was over 128 µg/mL; in experiment [31], at most 1 µg/mL; in experiment [34], 128 µg/mL (≈ 368 µM); in [35], over 128 µg/mL.
In the case of `O=C1CSC(=O)N1` [THIAZOLIDINEDIONE], the zone of inhibition at 300 µg/disc in experiment [1], in experiment [2], in [6], in experiment [10], in experiment [11] and in [13] was under 7 mm throughout. Besides, the zone of inhibition at 300 µg/disc in experiment [27], in experiment [32] and in [33] was under 7 mm each time.
